In paper PMC5884014 (Neoplasia (New York, N.Y.), 2017):

Tests used:
CRC cell lines = experiment: Cytotoxicity, panel of CRC cell lines; type: cell-based; conditions: Homo sapiens, read-out: IC50 values in CRC cell lines
HCT116 = experiment: Cytotoxicity assay; type: cell-based, human
LS174T = experiment: Cytotoxicity assay; type: cell-based, human; conditions: 72 h
[1] = Toxicology examination: serum biochemistry; type: in vivo; conditions: ICR mice, 5-FU 50 mg/kg i.p., SL-1 30, oxaliplatin 7.5, cisplatin 7.5 mg/kg i.v.
RKO cells [2] = experiment: Comet and modified comet assays; type: cell-based, human; conditions: 24 h, SL-1 0.75 μM, 5-FU […], alone or combined
In short: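 RKO cells were exposed to the test compound and/or 5-FU for 24 h and then processed by comet assay. The read-out was tail moment, reported as means ± SD (n = 3) and compared by Student's t test. Synergy on tail moment was expressed as a combination index (CI).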

RKO = experiment: Cytotoxicity assay; type: cell-based, human; conditions: 72 h
Colo205 = experiment: Cytotoxicity assay; type: cell-based, human
FHC = experiment: Cytotoxicity assay; type: cell-based, human; conditions: 72 h
LoVo = experiment: Cytotoxicity assay; type: cell-based, human; conditions: 72 h
pEGFP-N1 plasmid DNA = experiment: Alkaline agarose gel shift assay; type: biochemical; conditions: 37°C, 2 h
[3] = test system: breast carcinoma MX-1 xenografts; conditions: cited from earlier work
Caco-2 = experiment: Cytotoxicity assay; type: cell-based; conditions: Homo sapiens, Caco-2, 72 h
HT-29 = experiment: Cytotoxicity assay; type: cell-based, human
[4] = Toxicology examination: complete blood counts; type: in vivo; conditions: ICR mice, 5-FU 50 mg/kg i.p., SL-1 30, oxaliplatin 7.5, cisplatin 7.5 mg/kg i.v.
[5] = Toxicology examination: histopathology of kidney and liver; type: in vivo; conditions: ICR mice
RKO xenografts = experiment: Anticancer activity in xenograft mouse model; type: in vivo, nude mice
RKO cells [6] = experiment: Annexin V staining assay; type: cell-based, human
DLD-1 = experiment: Cytotoxicity assay; type: cell-based, human
[7] = test system: pGL4-WT and pGL4-MT luciferase reporters in RKO cells; experiment: Luciferase reporter assay; type: cell-based, human; conditions: SL-1 for 2 h
SW620 = experiment: Cytotoxicity assay; type: cell-based, human
H3347 = experiment: Cytotoxicity assay; type: cell-based, human; conditions: H3347, 72 h
RKO-E6 = experiment: Cytotoxicity assay; type: cell-based, human; conditions: RKO-E6 (p53-KO), 72 h
[8] = FHC normal fetal colonic epithelial cells

Cc1cc(NNC(=O)Nc2ccc(N(CCCl)CCCl)cc2)c2cc3c(cc2n1)OCO3 [SL-1, N-{4-[Bis(2-chloroethyl)amino]phenyl}-2-(6-methyl[1,3]-dioxolo[4,5-g]quinolin-8-yl)-hydrazinecarboxamide]
IC50 (CRC cell lines): 0.14 to 5.49 µM
IC50 (HCT116; Homo sapiens, HCT-116, 72 h): 0.34 ± 0.06 µM
IC50 (LS174T; Homo sapiens, LS174T): 4.55 ± 1.01 µM
ALP ([1]; 2 days): 331.75 ± 27.94 U/l
ALT ([1]; 2 days): 24.50 ± 2.17 U/l
AST ([1]; 2 days): 49.00 ± 3.24 U/l
BUN ([1]; 2 days): 23.05 ± 2.22 mg/dL
CRE ([1]; 2 days): 0.20 ± 0.00 mg/dL
GLU ([1]; 2 days): 466.50 ± 146.80 mg/dL
ALP ([1]; 14 days): 231.00 ± 85.33 U/l
BUN ([1]; 14 days): 20.05 ± 2.37 mg/dL
CRE ([1]; 14 days): 0.17 ± 0.06 mg/dL
GLU ([1]; 14 days): 219.75 ± 35.85 mg/dL
GOT/AST ([1]; 14 days): 47.50 ± 1.29 U/l
GPT/ALT ([1]; 14 days): 22.00 ± 8.04 U/l
tail moment (RKO cells [2]): 5.4 ± 0.8 μm
IC50 (RKO; Homo sapiens, RKO): 0.2 ± 0.08 µM
IC50 (Colo205; Homo sapiens, COLO 205, 72 h): 0.46 ± 0.1 µM
IC50 (FHC; Homo sapiens, FHC): 71.5 ± 8.36 µM
IC50 (LoVo; Homo sapiens, LoVo): 0.61 ± 0.03 µM
concentration that induced moderate levels of ICLs (pEGFP-N1 plasmid DNA): 0.05 µM
growth of breast carcinoma MX-1 xenografts [3]: complete tumor remission
IC50 (Caco-2): 5.49 ± 3.07 µM
IC50 (HT-29; Homo sapiens, HT-29, 72 h): 0.53 ± 0.11 µM
BASO ([4]; 2 days): 0.00 ± 0.00 10^9/l
EO ([4]; 2 days): 0.09 ± 0.03 10^9/l
HCT ([4]; 2 days): 38.32 ± 3.18%
HGB ([4]; 2 days): 12.34 ± 1.35 g/dL
LYMPH ([4]; 2 days): 3.55 ± 0.98 10^9/l
MCH ([4]; 2 days): 15.88 ± 0.48 pg
MCHC ([4]; 2 days): 25.86 ± 1.72 g/dL
MCV ([4]; 2 days): 58.18 ± 3.66 fL
MONO ([4]; 2 days): 0.05 ± 0.03 10^9/l
NEUT ([4]; 2 days): 0.54 ± 0.20 10^9/l
PLT ([4]; 2 days): 1742.40 ± 273.56 10^9/l
RBC ([4]; 2 days): 7.80 ± 1.03 10^12/l
WBC ([4]; 2 days): 4.81 ± 1.00 10^9/l
BASO ([4]; 14 days): 0.01 ± 0.01 10^9/l
EO ([4]; 14 days): 0.13 ± 0.05 10^9/l
HCT ([4]; 14 days): 46.28 ± 2.32%
HGB ([4]; 14 days): 13.36 ± 0.74 g/dL
LYMPH ([4]; 14 days): 4.17 ± 1.28 10^9/l
MCH ([4]; 14 days): 15.58 ± 0.47 pg
MCHC ([4]; 14 days): 28.84 ± 0.57 g/dL
MCV ([4]; 14 days): 53.96 ± 1.92 fL
MONO ([4]; 14 days): 0.12 ± 0.15 10^9/l
NEUT ([4]; 14 days): 1.08 ± 0.36 10^9/l
PLT ([4]; 14 days): 838.80 ± 57.98 10^9/l
RBC ([4]; 14 days): 8.60 ± 0.68 10^12/l
WBC ([4]; 14 days): 5.50 ± 1.64 10^9/l
liver histopathology ([5]; 2-day test): liver damage was insignificant
kidney histopathology ([5]; 2 days after single dose): insignificant morphological injury in the kidney
histopathological examination, overall ([5]; SL-1 30 mg/kg i.v.): no obvious nephrotoxicity or hepatotoxicity
tumor suppression (RKO xenografts; RKO xenograft (Figure 6A), SL-1 30 mg/kg Q2D×7 i.v., oxaliplatin 7.5 mg/kg, 5-FU 50 mg/kg): 61.8%
tumor growth suppression (RKO xenografts; RKO xenograft, nude mice, day 29, SL-1 30 mg/kg i.v. every other day 7 times): approximately 65%
mode of cell death (RKO cells [6]): primarily triggered apoptosis
IC50 (DLD-1; Homo sapiens, DLD-1, 72 h): 0.36 ± 0.07 µM
inhibition of luciferase reporter activity, pGL4-WT vs pGL4-MT [7]: inhibited the reporter activity of pGL4-WT more effectively than that of pGL4-MT
IC50 (SW620; Homo sapiens, SW-620, 72 h): 0.14 ± 0.06 µM
IC50 (H3347; Homo sapiens): 0.23 ± 0.03 µM

N.N.[Cl][Pt][Cl] [Cisplatin, cisplatin]
IC50 (HCT116; HCT116 (p53-WT), 72 h): 3.42 ± 0.36 µM
IC50 (LS174T; LS174T (p53-WT)): 8.48 ± 2.74 µM
IC50 (RKO; RKO (p53-WT)): 26.3 ± 3.28 µM
IC50 (Colo205; Colo205 (p53-WT), 72 h): 11.1 ± 1.27 µM
IC50 (FHC; [8]): 21 ± 2.03 µM
IC50 (LoVo; LoVo (p53-WT)): 6.38 ± 2.18 µM
IC50 (HT-29; HT-29 (p53-MT), 72 h): 5.99 ± 1.22 µM
IC50 (RKO-E6): 24.8 ± 7.71 µM
IC50 (DLD-1; DLD-1 (p53-MT), 72 h): 29.6 ± 6.42 µM
IC50 (SW620; SW620 (p53-MT), 72 h): 0.91 ± 0.27 µM
IC50 (H3347): 12.2 ± 0.64 µM

O=C1[O][Pt]2([NH][C@@H]3CCCC[C@H]3[NH]2)[O]C1=O [Oxaliplatin, oxaliplatin]
IC50 (HCT116; HCT116 (p53-WT), 72 h): 1.78 ± 0.11 µM
IC50 (LS174T; LS174T (p53-WT)): > 50 µM
ALP ([1]; 2 days): 498.33 ± 63.91 U/l
ALT ([1]; 2 days): 28.00 ± 1.73 U/l
AST ([1]; 2 days): 76.67 ± 16.47 U/l
BUN ([1]; 2 days): 20.27 ± 3.32 mg/dL
CRE ([1]; 2 days): 0.27 ± 0.06 mg/dL
GLU ([1]; 2 days): 153.67 ± 88.22 mg/dL
ALP ([1]; 14 days): 245.5 ± 35.07 U/l
BUN ([1]; 14 days): 21.35 ± 5.07 mg/dL
CRE ([1]; 14 days): 0.13 ± 0.05 mg/dL
GLU ([1]; 14 days): 268.25 ± 61.43 mg/dL
GOT/AST ([1]; 14 days): 47.25 ± 7.13 U/l
GPT/ALT ([1]; 14 days): 29.50 ± 5.74 U/l
IC50 (RKO; RKO (p53-WT)): 0.62 ± 0.02 µM
IC50 (Colo205; Colo205 (p53-WT), 72 h): 2.26 ± 0.78 µM
IC50 (FHC; [8]): 19.7 ± 2.21 µM
IC50 (LoVo; LoVo (p53-WT)): 1.65 ± 0.21 µM
IC50 (HT-29; HT-29 (p53-MT), 72 h): 1.92 ± 0.81 µM
IC50 (RKO-E6): 10.3 ± 3.39 µM
IC50 (DLD-1; DLD-1 (p53-MT), 72 h): 1.62 ± 0.06 µM
IC50 (SW620; SW620 (p53-MT), 72 h): 7.62 ± 3.12 µM
IC50 (H3347): 2.55 ± 0.73 µM
